Assay results as given in ChEMBL document CHEMBL4431338, “Design, synthesis and biological evaluation of novel hamamelitannin analogues as potentiators for vancomycin in the treatment of biofilm related Staphylococcus aureus infections” (Bioorg Med Chem, 2016).

system: Staphylococcus aureus; experiment: Potentiation of vancomycin-mediated reduction in CFU per biofilm of Staphylococcus aureus Mu50 preincubated with compound at 100 uM for 20 hrs followed by vancomycin addition measured after 24 hrs (reference value: 30 +/- 14%); assay type: functional; parameters: scale not given: the % may be the effect or the level left; details: not given
Method in brief: (§1)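 Inoculum: overnight MH culture resuspended in 2× MH at OD590 0.2. Analogue present during 4 h adhesion at 37 °C, then after a saline wash for 20 h more at 37 °C. Biofilms then rinsed and exposed to vancomycin (20 μg/ml) alone in saline for 24 h at 37 °C. Line 5 uses analogue at 100 μM; line 4 uses lower concentrations, with EC50 as the level doubling vancomycin killing. CFU/biofilm counted by plating after vortex/sonication, as % reduction vs untreated control. n ≥ 9.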

| Structure (SMILES) | Activity [%] |
| --- | --- |
| CN(C[C@H]1OC[C@@](O)(CNC(=O)c2ccccc2)[C@@H]1O)C(=O)c1ccccc1 | 94 |
| CS(=O)(=O)NC[C@H]1OC[C@@](O)(CNC(=O)c2ccccc2)[C@@H]1O | 69 |
| Cc1ccc(S(=O)(=O)NC[C@H]2OC[C@@](O)(CNC(=O)c3ccccc3)[C@@H]2O)cc1 | 83 |
| O=C(NC[C@]1(O)CO[C@H](CNC(=O)c2ccccc2OC(F)(F)F)[C@H]1O)c1ccccc1 | 78 |
| O=C(NC[C@]1(O)CO[C@H](CNS(=O)(=O)C(F)(F)F)[C@H]1O)c1ccccc1 | 71 |
| O=C(NC[C@]1(O)CO[C@H](CNS(=O)(=O)c2ccc(-c3ccccc3)cc2)[C@H]1O)c1ccccc1 | 84 |
| O=C(NC[C@]1(O)CO[C@H](CN2Cc3ccccc3C2=O)[C@H]1O)c1ccccc1 | 75 |
| CCS(=O)(=O)NC[C@H]1OC[C@@](O)(CNC(=O)c2ccccc2)[C@@H]1O | 49 |
| O=C(NC[C@]1(O)CO[C@H](CNC(=O)c2ccccc2Br)[C@H]1O)c1ccccc1 | 96 |
| O=C(NC[C@H]1OC[C@@](O)(CNC(=O)c2ccccc2)[C@@H]1O)c1ccccc1 | 66 |
| CC(C)S(=O)(=O)NC[C@H]1OC[C@@](O)(CNC(=O)c2ccccc2)[C@@H]1O | 72 |
| O=C(NC[C@]1(O)CO[C@H](CNC(=O)c2ccccc2I)[C@H]1O)c1ccccc1 | 96 |
| O=C(NC[C@]1(O)CO[C@H](CNC(=O)c2ccccc2OC(F)F)[C@H]1O)c1ccccc1 | 81 |
| O=C(NC[C@]1(O)CO[C@H](Cn2nncc2-c2ccccc2)[C@H]1O)c1ccccc1 | 53 |
| O=C(NC[C@H]1OC[C@@](O)(CNC(=O)c2ccccc2)[C@@H]1O)Nc1ccccc1 | 76 |
| O=C(NC[C@]1(O)CO[C@H](Cn2cc(-c3ccccc3)nn2)[C@H]1O)c1ccccc1 | 46 |
| O=C(NC[C@@H]1OC[C@@](O)(CNC(=O)c2ccccc2)[C@@H]1O)c1ccccc1 | 48 |
| O=C(NC[C@]1(O)CO[C@H](CNCc2ccccc2)[C@H]1O)c1ccccc1 | 81 |
| O=C(NC[C@]1(O)CO[C@H](CNS(=O)(=O)c2ccccc2)[C@H]1O)c1ccccc1 | 78 |
| O=C(NC[C@]1(O)CO[C@H](CNS(=O)(=O)c2ccccc2Cl)[C@H]1O)c1ccccc1 | 65 |
| O=C(NC[C@]1(O)CO[C@H](CNS(=O)(=O)c2ccc(Cl)cc2)[C@H]1O)c1ccccc1 | 86 |
| O=C(OC[C@H]1OC(O)[C@@](O)(COC(=O)c2cc(O)c(O)c(O)c2)[C@@H]1O)c1cc(O)c(O)c(O)c1 (stereo partly drawn) [HAMAMELITANNIN] | 57 |
| O=C(NC[C@]1(O)CO[C@H](CNC(=S)Nc2ccccc2)[C@H]1O)c1ccccc1 | 80 |

system: Staphylococcus aureus; experiment: Growth inhibition of Staphylococcus aureus Mu50 after 20 hrs by broth microdilution method; assay type: organism-based; details: in vitro
Method in brief: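 S. aureus Mu50 grown in Mueller–Hinton broth at 37 °C, aerobic; MICs determined in triplicate in flat-bottom 96-well microtiter plates following an earlier published method.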

| Structure (SMILES) | MIC [µM] |
| --- | --- |
| CN(C[C@H]1OC[C@@](O)(CNC(=O)c2ccccc2)[C@@H]1O)C(=O)c1ccccc1 | > 500 |
| CS(=O)(=O)NC[C@H]1OC[C@@](O)(CNC(=O)c2ccccc2)[C@@H]1O | > 500 |
| Cc1ccc(S(=O)(=O)NC[C@H]2OC[C@@](O)(CNC(=O)c3ccccc3)[C@@H]2O)cc1 | > 500 |
| O=C(NC[C@]1(O)CO[C@H](CNC(=O)c2ccccc2OC(F)(F)F)[C@H]1O)c1ccccc1 | > 500 |
| O=C(NC[C@]1(O)CO[C@H](CNS(=O)(=O)C(F)(F)F)[C@H]1O)c1ccccc1 | > 500 |
| O=C(NC[C@]1(O)CO[C@H](CNS(=O)(=O)c2ccc(-c3ccccc3)cc2)[C@H]1O)c1ccccc1 | > 500 |
| O=C(NC[C@]1(O)CO[C@H](CN2Cc3ccccc3C2=O)[C@H]1O)c1ccccc1 | > 500 |
| CCS(=O)(=O)NC[C@H]1OC[C@@](O)(CNC(=O)c2ccccc2)[C@@H]1O | > 500 |
| O=C(NC[C@]1(O)CO[C@H](CNC(=O)c2ccccc2Br)[C@H]1O)c1ccccc1 | > 500 |
| O=C(NC[C@H]1OC[C@@](O)(CNC(=O)c2ccccc2)[C@@H]1O)c1ccccc1 | > 500 |
| CC(C)S(=O)(=O)NC[C@H]1OC[C@@](O)(CNC(=O)c2ccccc2)[C@@H]1O | > 500 |
| O=C(NC[C@]1(O)CO[C@H](CNC(=O)c2ccccc2I)[C@H]1O)c1ccccc1 | > 500 |
| O=C(NC[C@]1(O)CO[C@H](CNC(=O)c2ccccc2OC(F)F)[C@H]1O)c1ccccc1 | > 500 |
| O=C(NC[C@]1(O)CO[C@H](Cn2nncc2-c2ccccc2)[C@H]1O)c1ccccc1 | > 500 |
| O=C(NC[C@H]1OC[C@@](O)(CNC(=O)c2ccccc2)[C@@H]1O)Nc1ccccc1 | > 500 |
| O=C(NC[C@]1(O)CO[C@H](Cn2cc(-c3ccccc3)nn2)[C@H]1O)c1ccccc1 | > 500 |
| O=C(NC[C@@H]1OC[C@@](O)(CNC(=O)c2ccccc2)[C@@H]1O)c1ccccc1 | > 500 |
| O=C(NC[C@]1(O)CO[C@H](CNCc2ccccc2)[C@H]1O)c1ccccc1 | > 500 |
| O=C(NC[C@]1(O)CO[C@H](CNS(=O)(=O)c2ccccc2)[C@H]1O)c1ccccc1 | > 500 |
| O=C(NC[C@]1(O)CO[C@H](CNS(=O)(=O)c2ccccc2Cl)[C@H]1O)c1ccccc1 | > 500 |
| O=C(NC[C@]1(O)CO[C@H](CNS(=O)(=O)c2ccc(Cl)cc2)[C@H]1O)c1ccccc1 | > 500 |
| O=C(OC[C@H]1OC(O)[C@@](O)(COC(=O)c2cc(O)c(O)c(O)c2)[C@@H]1O)c1cc(O)c(O)c(O)c1 (stereo partly drawn) [HAMAMELITANNIN] | > 500 |
| O=C(NC[C@]1(O)CO[C@H](CNC(=S)Nc2ccccc2)[C@H]1O)c1ccccc1 | > 500 |

system: Staphylococcus aureus; experiment: Potentiation of vancomycin-mediated reduction in CFU per biofilm of Staphylococcus aureus Mu50 after 24 hrs; assay type: functional, organism-based; details: Mu50, 24 h

| Structure (SMILES) | EC50 [µM] |
| --- | --- |
| CN(C[C@H]1OC[C@@](O)(CNC(=O)c2ccccc2)[C@@H]1O)C(=O)c1ccccc1 | 24.3 |
| O=C(NC[C@]1(O)CO[C@H](CNC(=O)c2ccccc2OC(F)(F)F)[C@H]1O)c1ccccc1 | 56.7 |
| O=C(NC[C@]1(O)CO[C@H](CN2Cc3ccccc3C2=O)[C@H]1O)c1ccccc1 | 60.2 |
| O=C(NC[C@]1(O)CO[C@H](CNC(=O)c2ccccc2Br)[C@H]1O)c1ccccc1 | 19.7 |
| O=C(NC[C@H]1OC[C@@](O)(CNC(=O)c2ccccc2)[C@@H]1O)c1ccccc1 | 124 |
| O=C(NC[C@]1(O)CO[C@H](CNC(=O)c2ccccc2Cl)[C@H]1O)c1ccccc1 | 0.389 |
| O=C(NC[C@]1(O)CO[C@H](CNC(=O)c2ccccc2I)[C@H]1O)c1ccccc1 | 20.4 |
| O=C(NC[C@]1(O)CO[C@H](CNC(=O)c2ccccc2OC(F)F)[C@H]1O)c1ccccc1 | 25.7 |
| O=C(NC[C@@H]1OC[C@@](O)(CNC(=O)c2ccccc2)[C@@H]1O)c1ccccc1 | > 250 |
| O=C(NC[C@]1(O)CO[C@H](CNCc2ccccc2)[C@H]1O)c1ccccc1 | 45.1 |
| O=C(NC[C@]1(O)CO[C@H](CNS(=O)(=O)c2ccc(Cl)cc2)[C@H]1O)c1ccccc1 | 27.8 |
| O=C(OC[C@H]1OC(O)[C@@](O)(COC(=O)c2cc(O)c(O)c(O)c2)[C@@H]1O)c1cc(O)c(O)c(O)c1 (stereo partly drawn) [HAMAMELITANNIN] | 165 |

system: Staphylococcus aureus; experiment: Potentiation of vancomycin-mediated reduction in CFU per biofilm of Staphylococcus aureus Mu50 preincubated for 20 hrs followed by vancomycin addition measured after 24 hrs; assay type: functional, organism-based; details: not given; method in brief: as §1

| Structure (SMILES) | EC50 [µM] |
| --- | --- |
| CN(C[C@H]1OC[C@@](O)(CNC(=O)c2ccccc2)[C@@H]1O)C(=O)c1ccccc1 | 8.5 |
| O=C(NC[C@]1(O)CO[C@H](CNC(=O)c2ccccc2OC(F)(F)F)[C@H]1O)c1ccccc1 | 26.4 |
| O=C(NC[C@]1(O)CO[C@H](CN2Cc3ccccc3C2=O)[C@H]1O)c1ccccc1 | 57.7 |
| O=C(NC[C@]1(O)CO[C@H](CNC(=O)c2ccccc2Br)[C@H]1O)c1ccccc1 | 9.8 |
| O=C(NC[C@H]1OC[C@@](O)(CNC(=O)c2ccccc2)[C@@H]1O)c1ccccc1 | 97 |
| O=C(NC[C@]1(O)CO[C@H](CNC(=O)c2ccccc2Cl)[C@H]1O)c1ccccc1 | 0.389 |
| O=C(NC[C@]1(O)CO[C@H](CNC(=O)c2ccccc2I)[C@H]1O)c1ccccc1 | 1.9 |
| O=C(NC[C@]1(O)CO[C@H](CNC(=O)c2ccccc2OC(F)F)[C@H]1O)c1ccccc1 | 31 |
| O=C(NC[C@@H]1OC[C@@](O)(CNC(=O)c2ccccc2)[C@@H]1O)c1ccccc1 | 224 |
| O=C(NC[C@]1(O)CO[C@H](CNCc2ccccc2)[C@H]1O)c1ccccc1 | 41.2 |
| O=C(NC[C@]1(O)CO[C@H](CNS(=O)(=O)c2ccc(Cl)cc2)[C@H]1O)c1ccccc1 | 23.5 |
| O=C(OC[C@H]1OC(O)[C@@](O)(COC(=O)c2cc(O)c(O)c(O)c2)[C@@H]1O)c1cc(O)c(O)c(O)c1 (stereo partly drawn) [HAMAMELITANNIN] | 146 |

system: Staphylococcus aureus; experiment: Potentiation of vancomycin-mediated reduction in CFU per biofilm of Staphylococcus aureus Mu50 at 100 uM after 24 hrs (reference value: 30 +/- 14%); assay type: functional; parameters: scale not given: the % may be the effect or the level left; details: not given

| Structure (SMILES) | Activity [%] |
| --- | --- |
| CN(C[C@H]1OC[C@@](O)(CNC(=O)c2ccccc2)[C@@H]1O)C(=O)c1ccccc1 | 90 |
| CS(=O)(=O)NC[C@H]1OC[C@@](O)(CNC(=O)c2ccccc2)[C@@H]1O | 62 |
| Cc1ccc(S(=O)(=O)NC[C@H]2OC[C@@](O)(CNC(=O)c3ccccc3)[C@@H]2O)cc1 | 74 |
| O=C(NC[C@]1(O)CO[C@H](CNC(=O)c2ccccc2OC(F)(F)F)[C@H]1O)c1ccccc1 | 69 |
| O=C(NC[C@]1(O)CO[C@H](CNS(=O)(=O)C(F)(F)F)[C@H]1O)c1ccccc1 | 57 |
| O=C(NC[C@]1(O)CO[C@H](CNS(=O)(=O)c2ccc(-c3ccccc3)cc2)[C@H]1O)c1ccccc1 | 83 |
| O=C(NC[C@]1(O)CO[C@H](CN2Cc3ccccc3C2=O)[C@H]1O)c1ccccc1 | 70 |
| CCS(=O)(=O)NC[C@H]1OC[C@@](O)(CNC(=O)c2ccccc2)[C@@H]1O | 47 |
| O=C(NC[C@]1(O)CO[C@H](CNC(=O)c2ccccc2Br)[C@H]1O)c1ccccc1 | 82 |
| O=C(NC[C@H]1OC[C@@](O)(CNC(=O)c2ccccc2)[C@@H]1O)c1ccccc1 | 65 |
| CC(C)S(=O)(=O)NC[C@H]1OC[C@@](O)(CNC(=O)c2ccccc2)[C@@H]1O | 67 |
| O=C(NC[C@]1(O)CO[C@H](CNC(=O)c2ccccc2I)[C@H]1O)c1ccccc1 | 84 |
| O=C(NC[C@]1(O)CO[C@H](CNC(=O)c2ccccc2OC(F)F)[C@H]1O)c1ccccc1 | 78 |
| O=C(NC[C@]1(O)CO[C@H](Cn2nncc2-c2ccccc2)[C@H]1O)c1ccccc1 | 26 |
| O=C(NC[C@H]1OC[C@@](O)(CNC(=O)c2ccccc2)[C@@H]1O)Nc1ccccc1 | 81 |
| O=C(NC[C@]1(O)CO[C@H](Cn2cc(-c3ccccc3)nn2)[C@H]1O)c1ccccc1 | 66 |
| O=C(NC[C@@H]1OC[C@@](O)(CNC(=O)c2ccccc2)[C@@H]1O)c1ccccc1 | 44 |
| O=C(NC[C@]1(O)CO[C@H](CNCc2ccccc2)[C@H]1O)c1ccccc1 | 78 |
| O=C(NC[C@]1(O)CO[C@H](CNS(=O)(=O)c2ccccc2)[C@H]1O)c1ccccc1 | 69 |
| O=C(NC[C@]1(O)CO[C@H](CNS(=O)(=O)c2ccccc2Cl)[C@H]1O)c1ccccc1 | 73 |
| O=C(NC[C@]1(O)CO[C@H](CNS(=O)(=O)c2ccc(Cl)cc2)[C@H]1O)c1ccccc1 | 85 |
| O=C(OC[C@H]1OC(O)[C@@](O)(COC(=O)c2cc(O)c(O)c(O)c2)[C@@H]1O)c1cc(O)c(O)c(O)c1 (stereo partly drawn) [HAMAMELITANNIN] | 57 |
| O=C(NC[C@]1(O)CO[C@H](CNC(=S)Nc2ccccc2)[C@H]1O)c1ccccc1 | 73 |
